ChEMBL document CHEMBL1806382, “Special ergolines efficiently inhibit the chemokine receptor CXCR3 in blood” (Bioorg Med Chem Lett, 2011)

Experiments:
[1] = molecular target: T1, C-X-C chemokine receptor type 3 (Homo sapiens, UniProt P49682); assay: Displacement of radiolabeled CXCL11 from human CXCR3 expressed in CHO cells by scintillation proximity assay; format: cell-based
T1 sequence (P49682 whole entry): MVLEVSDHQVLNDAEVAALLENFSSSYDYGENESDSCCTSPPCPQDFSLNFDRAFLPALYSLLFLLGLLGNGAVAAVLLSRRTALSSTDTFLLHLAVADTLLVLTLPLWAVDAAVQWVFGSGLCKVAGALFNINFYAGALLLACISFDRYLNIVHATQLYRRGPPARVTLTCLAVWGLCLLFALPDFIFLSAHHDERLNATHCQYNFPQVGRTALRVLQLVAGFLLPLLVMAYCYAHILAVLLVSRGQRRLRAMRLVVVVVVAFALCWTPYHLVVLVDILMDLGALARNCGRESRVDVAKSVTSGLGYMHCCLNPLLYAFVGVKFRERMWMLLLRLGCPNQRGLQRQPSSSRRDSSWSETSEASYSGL

[2] = molecular target: T1, C-X-C chemokine receptor type 3; assay: Antagonist activity at human CXCR3 expressed in mouse L1.2 cells assessed as inhibition of ITAC-induced calcium mobilization by FLIPR assay; format: functional, cell-based
[3] = molecular target: T2, C-X-C chemokine receptor type 3 (Mus musculus, UniProt O88410); assay: Antagonist activity at mouse CXCR3 expressed in mouse L1.2 cells assessed as inhibition of ITAC-induced calcium mobilization by FLIPR assay; format: functional, cell-based
T2 sequence (O88410 whole entry): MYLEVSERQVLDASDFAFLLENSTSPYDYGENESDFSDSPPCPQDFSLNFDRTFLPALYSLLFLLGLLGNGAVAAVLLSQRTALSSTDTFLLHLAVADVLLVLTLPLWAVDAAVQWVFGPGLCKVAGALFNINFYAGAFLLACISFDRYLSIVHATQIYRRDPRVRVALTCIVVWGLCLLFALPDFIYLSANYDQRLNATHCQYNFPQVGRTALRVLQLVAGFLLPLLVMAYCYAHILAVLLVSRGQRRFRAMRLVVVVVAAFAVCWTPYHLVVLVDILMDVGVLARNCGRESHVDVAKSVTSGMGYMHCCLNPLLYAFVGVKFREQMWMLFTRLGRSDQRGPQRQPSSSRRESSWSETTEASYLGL

[4] = molecular target: T3, C-X-C chemokine receptor type 3 (Rattus norvegicus, UniProt Q9JII9); assay: Ex vivo receptor occupancy of CXCR3 in rat blood assessed as inhibition of ITAC binding after 1 hr by flow cytometry
T3 sequence (Q9JII9 whole entry): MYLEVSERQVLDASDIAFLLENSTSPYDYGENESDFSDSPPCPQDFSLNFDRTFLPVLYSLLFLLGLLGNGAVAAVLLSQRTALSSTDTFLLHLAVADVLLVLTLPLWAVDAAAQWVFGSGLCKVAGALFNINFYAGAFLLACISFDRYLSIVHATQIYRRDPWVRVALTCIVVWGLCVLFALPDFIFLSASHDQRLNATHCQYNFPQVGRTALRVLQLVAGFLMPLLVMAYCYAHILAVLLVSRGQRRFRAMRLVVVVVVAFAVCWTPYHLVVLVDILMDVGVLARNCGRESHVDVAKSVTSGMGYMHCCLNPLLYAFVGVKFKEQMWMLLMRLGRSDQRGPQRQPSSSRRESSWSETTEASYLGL
Summary of the method: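 Blood samples were pre-incubated with inhibitor, then I-TAC was added and incubation continued for 1 h at 37 °C. Samples were stained with fluorescence-labelled anti-CXCR3 antibodies, and lymphocyte fluorescence was read by flow cytometry. Restoration of anti-CXCR3 staining was compared with samples not given I-TAC. IC50 is the concentration giving 50% inhibition of I-TAC binding to CXCR3.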

SMILES	IC50 [1]	IC50 [2]	IC50 [3]	IC50 [4]
NC(=O)[C@@H]1C=C2c3cccc4[nH]cc(c34)C[C@H]2N(C(=O)Nc2ccccc2)C1	> 10000 nM	–	–	–
CCNC(=O)[C@@H]1C=C2c3cccc4[nH]cc(c34)C[C@H]2N(C(=O)Nc2ccccc2)C1	379 nM	71 nM	90 nM	–
CN(C)C(=O)[C@@H]1C=C2c3cccc4[nH]cc(c34)C[C@H]2N(C(=O)Nc2ccccc2)C1	28 nM	10 nM	10 nM	–
COCCN(CCOC)C(=O)[C@@H]1C=C2c3cccc4[nH]cc(c34)C[C@H]2N(C(=O)Nc2ccccc2)C1	305 nM	187 nM	437 nM	–
CN(CCO)C(=O)[C@@H]1C=C2c3cccc4[nH]cc(c34)C[C@H]2N(C(=O)Nc2ccccc2)C1	66 nM	12 nM	9 nM	–
O=C([C@@H]1C=C2c3cccc4[nH]cc(c34)C[C@H]2N(C(=O)Nc2ccccc2)C1)N1CCC1	–	–	14 nM	–
O=C([C@@H]1C=C2c3cccc4[nH]cc(c34)C[C@H]2N(C(=O)Nc2ccccc2)C1)N1CCCCCC1	81 nM	14 nM	13 nM	–
O=C([C@@H]1C=C2c3cccc4[nH]cc(c34)C[C@H]2N(C(=O)Nc2ccccc2)C1)N1CC=CC1	17 nM	3 nM	3 nM	–
O=C([C@@H]1C=C2c3cccc4[nH]cc(c34)C[C@H]2N(C(=O)Nc2ccccc2)C1)N1C=CCCC1	12 nM	4 nM	2 nM	–
O=C([C@@H]1C=C2c3cccc4[nH]cc(c34)C[C@H]2N(C(=O)Nc2ccccc2)C1)N1CCNCC1	1010 nM	457 nM	1730 nM	–
O=C1CN(C(=O)[C@@H]2C=C3c4cccc5[nH]cc(c45)C[C@H]3N(C(=O)Nc3ccccc3)C2)CCN1	255 nM	74 nM	–	–
CN1CCN(C(=O)[C@@H]2C=C3c4cccc5[nH]cc(c45)C[C@H]3N(C(=O)Nc3ccccc3)C2)CC1	131 nM	83 nM	112 nM	–
CC(=O)N1CCN(C(=O)[C@@H]2C=C3c4cccc5[nH]cc(c45)C[C@H]3N(C(=O)Nc3ccccc3)C2)CC1	825 nM	286 nM	–	–
O=C([C@@H]1C=C2c3cccc4[nH]cc(c34)C[C@H]2N(C(=O)Nc2ccccc2)C1)N1CCOCC1	22 nM	–	12 nM	–
CC1CN(C(=O)[C@@H]2C=C3c4cccc5[nH]cc(c45)C[C@H]3N(C(=O)Nc3ccccc3)C2)CC(C)O1 (stereo partly drawn)	1160 nM	216 nM	–	–
O=C([C@@H]1C=C2c3cccc4[nH]cc(c34)C[C@H]2N(C(=O)Nc2ccccc2)C1)N1CCS(=O)(=O)CC1	400 nM	67 nM	534 nM	–
O=C([C@@H]1C=C2c3cccc4[nH]cc(c34)C[C@H]2N(C(=O)Nc2ccccc2)C1)N1CC[C@@H](O)[C@@H](O)C1	50 nM	200 nM	40 nM	–
O=C([C@@H]1C=C2c3cccc4[nH]cc(c34)C[C@H]2N(C(=O)Nc2ccccc2)C1)N1CC[C@@H](O)C1	61 nM	22 nM	–	–
O=C([C@@H]1C=C2c3cccc4[nH]cc(c34)C[C@H]2N(C(=O)Nc2ccccc2)C1)N1CC[C@H](O)C1	47 nM	12 nM	19 nM	–
O=C([C@@H]1C=C2c3cccc4[nH]cc(c34)C[C@H]2N(C(=O)Nc2ccccc2F)C1)N1CCCC1	–	–	16 nM	–
O=C([C@@H]1C=C2c3cccc4[nH]cc(c34)C[C@H]2N(C(=O)Nc2cccc(F)c2)C1)N1CCCC1	4 nM	3 nM	2 nM	–
O=C([C@@H]1C=C2c3cccc4[nH]cc(c34)C[C@H]2N(C(=O)Nc2ccc(F)cc2)C1)N1CCCC1	7 nM	4 nM	4 nM	–
COc1ccccc1NC(=O)N1C[C@H](C(=O)N2CCCC2)C=C2c3cccc4[nH]cc(c34)C[C@H]21	523 nM	60 nM	–	–
COc1cccc(NC(=O)N2C[C@H](C(=O)N3CCCC3)C=C3c4cccc5[nH]cc(c45)C[C@H]32)c1	278 nM	27 nM	74 nM	–

SMILES	IC50 [1]	IC50 [2]	IC50 [3]	IC50 [4]
COc1ccc(NC(=O)N2C[C@H](C(=O)N3CCCC3)C=C3c4cccc5[nH]cc(c45)C[C@H]32)cc1	393 nM	89 nM	–	–
CN(C)Cc1ccccc1NC(=O)N1C[C@H](C(=O)N2CCCC2)C=C2c3cccc4[nH]cc(c34)C[C@H]21	–	> 10000 nM	–	–
CN(C)Cc1cccc(NC(=O)N2C[C@H](C(=O)N3CCCC3)C=C3c4cccc5[nH]cc(c45)C[C@H]32)c1	–	6200 nM	–	–
CN(C)Cc1ccc(NC(=O)N2C[C@H](C(=O)N3CCCC3)C=C3c4cccc5[nH]cc(c45)C[C@H]32)cc1	–	5400 nM	–	–
O=C([C@@H]1C=C2c3cccc4[nH]cc(c34)C[C@H]2N(C(=O)Nc2ccsc2)C1)N1CCCC1	26 nM	7 nM	11 nM	–
O=C([C@@H]1C=C2c3cccc4[nH]cc(c34)C[C@H]2N(C(=O)Nc2cccs2)C1)N1CCCC1	37 nM	8 nM	10 nM	–
O=C([C@@H]1C=C2c3cccc4[nH]cc(c34)C[C@H]2N(C(=O)Nc2cc[nH]c2)C1)N1CCCC1	> 10000 nM	> 10000 nM	–	–
O=C([C@@H]1C=C2c3cccc4[nH]cc(c34)C[C@H]2N(C(=O)NC2CCCC2)C1)N1CCCC1	160 nM	73 nM	81 nM	–
O=C([C@@H]1C=C2c3cccc4[nH]cc(c34)C[C@H]2N(C(=O)NC2CCCCC2)C1)N1CCCC1	24 nM	11 nM	31 nM	–
O=C([C@@H]1C=C2c3cccc4[nH]cc(c34)C[C@H]2N(C(=O)NC2CCCCCC2)C1)N1CCCC1	28 nM	14 nM	16 nM	–
O=C([C@@H]1C=C2c3cccc4[nH]cc(c34)C[C@H]2N(C(=O)NC2CCC(O)CC2)C1)N1CCCC1 (stereo partly drawn)	> 10000 nM	9480 nM	–	–
CNC(=O)N1C[C@H](C(=O)N2CCCC2)C=C2c3cccc4[nH]cc(c34)C[C@H]21	> 10000 nM	> 10000 nM	–	–
CN(C)CCCNC(=O)N1C[C@H](C(=O)N2CCCC2)C=C2c3cccc4[nH]cc(c34)C[C@H]21	–	> 10000 nM	–	–
O=C([C@@H]1C=C2c3cccc4[nH]cc(c34)C[C@H]2N(C(=O)NCc2ccccc2)C1)N1CCCC1	2200 nM	2200 nM	–	–
O=C([C@@H]1C=C2c3cccc4[nH]cc(c34)C[C@H]2N(C(=O)NCc2ccco2)C1)N1CCCC1	2600 nM	10000 nM	–	–
O=C([C@@H]1C=C2c3cccc4[nH]cc(c34)C[C@H]2N(C(=O)c2ccccc2)C1)N1CCCC1	> 10000 nM	6120 nM	–	–
O=C([C@@H]1C=C2c3cccc4[nH]cc(c34)C[C@H]2N(C(=O)Cc2ccccc2)C1)N1CCCC1	427 nM	170 nM	–	–
CC(C)OC(=O)Cn1cc2c3c(cccc31)C1=C[C@@H](C(=O)N3CCCC3)CN(C(=O)Nc3ccccc3)[C@@H]1C2	–	–	53 nM	–
O=C([C@@H]1C=C2c3cccc4c3c(cn4CCN3CCCC3)C[C@H]2N(C(=O)Nc2ccccc2)C1)N1CCCC1	3 nM	3 nM	2 nM	14 nM
O=C([C@@H]1C=C2c3cccc4c3c(cn4CCN3CCCCC3)C[C@H]2N(C(=O)Nc2ccccc2)C1)N1CCCC1	2 nM	5 nM	3 nM	16 nM
CN1CCN(CCn2cc3c4c(cccc42)C2=C[C@@H](C(=O)N4CCCC4)CN(C(=O)Nc4ccccc4)[C@@H]2C3)CC1	5 nM	5 nM	3 nM	23 nM
O=C([C@@H]1C=C2c3cccc4c3c(cn4CCN3CCOCC3)C[C@H]2N(C(=O)Nc2ccccc2)C1)N1CCCC1	24 nM	8 nM	5 nM	40 nM
CCN(CC)C(=O)[C@@H]1C=C2c3cccc4[nH]cc(c34)C[C@H]2N(C(=O)Nc2ccccc2)C1	51 nM	–	–	–
